Source: PubChem (Johns Hopkins Ion Channel Center)
Hits are enriched below; roughly 3.7% of the tested compounds scored in any of these assays.
KCNQ1 inh = inhibitors of human KCNQ1 potassium channel; B-score at 10 µM; 310,000 tested, 1.3% active; P51787; AID 2642; CHO-K1 KCNQ1, FluxOR thallium flux fluorescence; stronger effect = higher value;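 active = compounds whose thallium flux B-score, printed positive for inhibition, exceeds three library SD while starting fluorescence stays within three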;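 also: channel opened by potassium depolarization with thallium stimulus after 20 min compound exposure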
hERG protect = hERG (human) protection from proarrhythmic block; activation (rescue from dofetilide block), less the hit threshold, % at 10 µM; 310,000 tested, 0.51% active; CHO-hERG, FluxOR thallium flux, dofetilide IC70 present;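 active = activation above the mean of controls blocked by dofetilide plus 5 SD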;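 also: thallium influx through hERG after potassium depolarization seen as dye fluorescence rise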
Target sequence (Q12809 whole entry, looked up): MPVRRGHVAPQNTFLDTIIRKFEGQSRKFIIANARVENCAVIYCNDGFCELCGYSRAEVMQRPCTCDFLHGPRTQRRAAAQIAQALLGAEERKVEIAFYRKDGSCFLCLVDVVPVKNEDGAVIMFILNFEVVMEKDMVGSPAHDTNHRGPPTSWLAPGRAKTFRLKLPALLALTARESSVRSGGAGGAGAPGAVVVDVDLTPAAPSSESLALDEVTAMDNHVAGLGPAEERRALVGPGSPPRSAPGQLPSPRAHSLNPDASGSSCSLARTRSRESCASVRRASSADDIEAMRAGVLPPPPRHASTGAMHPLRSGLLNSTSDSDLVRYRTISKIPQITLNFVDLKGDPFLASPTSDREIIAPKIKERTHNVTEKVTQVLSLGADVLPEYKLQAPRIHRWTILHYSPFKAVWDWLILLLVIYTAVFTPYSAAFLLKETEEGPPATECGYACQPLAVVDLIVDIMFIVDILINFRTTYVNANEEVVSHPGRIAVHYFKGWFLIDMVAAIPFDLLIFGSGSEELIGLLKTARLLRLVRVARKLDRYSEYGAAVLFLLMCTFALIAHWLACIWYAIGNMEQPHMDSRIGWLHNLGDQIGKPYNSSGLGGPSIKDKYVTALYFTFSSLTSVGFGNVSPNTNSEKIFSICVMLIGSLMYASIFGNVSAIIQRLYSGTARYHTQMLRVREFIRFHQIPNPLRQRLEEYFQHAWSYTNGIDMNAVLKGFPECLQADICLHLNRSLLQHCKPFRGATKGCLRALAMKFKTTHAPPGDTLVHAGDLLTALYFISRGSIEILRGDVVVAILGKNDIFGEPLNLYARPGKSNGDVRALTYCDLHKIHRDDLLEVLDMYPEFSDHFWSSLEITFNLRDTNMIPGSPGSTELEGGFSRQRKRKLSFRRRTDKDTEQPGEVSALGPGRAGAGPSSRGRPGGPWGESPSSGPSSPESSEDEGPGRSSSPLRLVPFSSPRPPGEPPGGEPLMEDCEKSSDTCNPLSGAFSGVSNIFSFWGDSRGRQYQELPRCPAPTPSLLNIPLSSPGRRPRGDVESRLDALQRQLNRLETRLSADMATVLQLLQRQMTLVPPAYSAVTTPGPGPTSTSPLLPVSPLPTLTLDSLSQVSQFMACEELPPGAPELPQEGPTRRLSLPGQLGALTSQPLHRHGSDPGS
Kir21 block = Kir2.1 (mouse) channel inhibition; P35561; HEK293-Kir2.1, FluxOR thallium flux fluorescence; stronger effect = lower value; B-score at 10 µM; 310,000 tested, 0.85% active; AID 1672;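 active = fluorescence ratio B-score at or below minus 3 SD of library scores, with starting-brightness B-score within 2 SD, cut at about -4.2 in these data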;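 also: channel flux triggered by added potassium and thallium sulfate stimulus; B-score of peak minus minimum fluorescence over baseline after thallium stimulus; more negative B-score means stronger Kir2.1 block with less thallium influx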
KCNK3 inh = human KCNK3 channel inhibition, primary screen | O14649 | CHO-KCNK3 thallium flux, FluxOR fluorescence; stronger effect = lower value | B-score at 10 µM | 340,000 tested, 0.84% active;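 active = B-score under library mean minus 4 SD, starting fluorescence ratio at most library mean plus 5 SD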;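 also: more negative B-score means stronger inhibition of thallium flux through KCNK3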
KCNK9 block = blocks the human KCNK9 two-pore domain potassium channel. Q9NPC2. HEK293 KCNK9, FluxOR thallium flux fluorescence; stronger effect = lower value. B-score at 10 µM. 310,000 tested, 1.2% active;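 active = ratio B-score over 3 SD below the library mean, with starting fluorescence within 5 SD of its mean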;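 also: negative B-score means less thallium flux so channel inhibition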
KCNQ1 act = potentiators or activators of human KCNQ1 potassium channel | CHO-K1 KCNQ1, thallium flux FluxOR fluorescence; stronger effect = higher value | AID 2648 | P51787 | B-score at 10 µM | 310,000 tested, 0.35% active;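 active = fluorescence ratio B-score, a plate-corrected score, at least three library SD, with initial intensity B-score within 5 SD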
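assay system = CHO-K1 cells stably expressing KCNQ1 | medium = assay buffer, equal DMSO in all wells | timing = 37 °C overnight plating, 90-min dark dye load, 20-min compound pretreatment | measured by = kinetic FluxOR thallium fluorescence, 10-s 1-Hz baseline, 110-s post-stimulus read | measure = fluorescence change relative to baseline, converted to B score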
* marks the source's active call; other numbers are inactive results.

What do the screens show for `CCOc1ccc(NC(=O)CN(C)C(=O)Cc2n[nH]c(=O)c3ccccc23)cc1OCC`?
KCNK3 inh: inactive

Results for COc1ccc(-c2nc3ccccc3nc2-c2ccccc2)cc1OC ?
KCNQ1 inh: inactive; hERG protect: -19; Kir21 block: -0.78; KCNK3 inh: inactive; KCNK9 block: inactive; KCNQ1 act: inactive

Results for CNC(=S)N(CCc1c(C)[nH]c2ccc(C)cc12)Cc1ccco1 ?
KCNQ1 inh: inactive; hERG protect: -5; Kir21 block: -5*; KCNK3 inh: inactive; KCNK9 block: inactive; KCNQ1 act: inactive

Results for O=S(=O)(NCc1ccc(Cl)cc1)c1cccc2cccnc12 ?
KCNQ1 inh: inactive; hERG protect: -10; Kir21 block: -4.5*; KCNK3 inh: inactive; KCNK9 block: inactive; KCNQ1 act: inactive

How did O=C1CSC(c2ccccn2)N1c1ccc(Cl)c(Cl)c1 (centres undefined) do in these assays?
KCNQ1 inh: inactive; hERG protect: -9; Kir21 block: 0.12; KCNK3 inh: inactive; KCNK9 block: -7.6*; KCNQ1 act: inactive

How did CC(C)(C)NC(=O)CN(Cc1ccc2c(c1)OCO2)C(=O)CNS(=O)(=O)c1ccccc1 do in these assays?
KCNQ1 inh: inactive; hERG protect: -6; Kir21 block: 0.02; KCNK3 inh: inactive; KCNK9 block: inactive; KCNQ1 act: inactive

Results for COCCNC(=O)CN(C(=O)c1ccc(N2CCCC2)nc1)c1ccccc1 ?
KCNQ1 inh: inactive; hERG protect: 5.1*; Kir21 block: -0.22; KCNK3 inh: inactive; KCNK9 block: inactive; KCNQ1 act: inactive

What do the screens show for `Cc1ccc(NC(=O)N2CCCN(Cc3ccc(F)cc3)C2)cc1C`?
KCNQ1 inh: inactive; hERG protect: -14; Kir21 block: -5.4*; KCNK3 inh: inactive; KCNK9 block: inactive; KCNQ1 act: inactive

How did COCCN(C(=O)CSc1ccc2c(c1)OCCO2)c1c(N)n(CC(C)C)c(=O)[nH]c1=O do in these assays?
KCNK3 inh: inactive

Results for COCC(C)n1c(SCC(=O)N2CCc3ccccc3C2)nc2ccccc2c1=O (centres undefined) ?
KCNQ1 inh: inactive; hERG protect: -8; Kir21 block: 0.54; KCNK3 inh: inactive; KCNK9 block: inactive; KCNQ1 act: inactive

What do the screens show for `COc1ccc(CC(=O)Nc2ccccc2N2CCCCC2)cc1OC`?
KCNQ1 inh: inactive; hERG protect: -13; Kir21 block: -6.2*; KCNK3 inh: inactive; KCNK9 block: inactive; KCNQ1 act: inactive

What do the screens show for `O=C(NC12CC3CC(CC(C3)C1)C2)c1cc2nc(-c3ccco3)cc(C(F)(F)F)n2n1`?
KCNQ1 inh: 6*; hERG protect: -3; Kir21 block: 0.61; KCNK3 inh: inactive; KCNK9 block: inactive; KCNQ1 act: inactive

Results for O=C(O)c1ccc(Oc2c(C(F)(F)F)oc3cc(O)ccc3c2=O)cc1 ?
KCNQ1 inh: inactive; hERG protect: -8; Kir21 block: 1.4; KCNK3 inh: inactive; KCNK9 block: inactive; KCNQ1 act: inactive

How did Cc1ccc2nc3c(c(Nc4ccccc4)c2c1)CCC3 do in these assays?
KCNQ1 inh: inactive; hERG protect: -11; Kir21 block: -4.4*; KCNK3 inh: inactive; KCNK9 block: inactive; KCNQ1 act: inactive

How did COc1ccc(C2CC3(CC(C)(C)NC(SC)=N3)Oc3cc(O)cc(C)c32)cc1 (centres undefined) do in these assays?
KCNQ1 inh: inactive; hERG protect: -12; Kir21 block: -5.3*; KCNK3 inh: inactive; KCNK9 block: inactive; KCNQ1 act: inactive

Results for N#CC1=C(N)NC(SCC(=O)Nc2ccc(Br)cc2)=C(C#N)C12CCCCC2 ?
KCNQ1 inh: 9*; hERG protect: -14; Kir21 block: 2.1; KCNK3 inh: inactive; KCNK9 block: inactive; KCNQ1 act: inactive

What do the screens show for `O=C(CSc1nnc(CNC(=O)c2c(F)cccc2F)o1)NCc1ccco1`?
KCNQ1 inh: inactive; hERG protect: -4; Kir21 block: 0.77; KCNK3 inh: inactive; KCNK9 block: inactive; KCNQ1 act: inactive

What do the screens show for `CC(=O)Sc1nc(-c2ccccc2)[nH]c1S(=O)(=O)c1ccc(C)cc1`?
KCNQ1 inh: 10*; hERG protect: -7; Kir21 block: 0.36; KCNK9 block: inactive; KCNQ1 act: inactive

How did COc1ccc(CSc2ccc(-c3nc4ccccn4c3NCc3ccccc3)cc2OC)cc1 do in these assays?
KCNQ1 inh: 6*; hERG protect: -7; Kir21 block: -1.2; KCNK3 inh: inactive; KCNK9 block: inactive; KCNQ1 act: inactive

What do the screens show for `Cc1ccc(C)c(S(=O)(=O)NC(CC(C)C)C(=O)O)c1` (centres undefined)?
KCNQ1 inh: inactive; hERG protect: -14; Kir21 block: -0.29; KCNK3 inh: inactive; KCNK9 block: inactive; KCNQ1 act: inactive

How did Cc1ccc(S(=O)(=O)/N=C(\c2ccccc2)N(C)S(=O)(=O)c2ccc(C)cc2)cc1 do in these assays?
KCNQ1 inh: inactive; hERG protect: -8; Kir21 block: 0.46; KCNK3 inh: inactive; KCNK9 block: inactive; KCNQ1 act: inactive

Results for Clc1ccc(C2[C@H]3CN(Cc4ccc(-c5ccccc5)cc4)[C@H](c4ccccc4)C34CC2(c2ccccc2)C4)cn1 (some centres undefined) ?
KCNQ1 inh: inactive; hERG protect: -7; Kir21 block: 0.01; KCNK9 block: inactive; KCNQ1 act: inactive

Results for Cc1ccc(C(=O)c2cc([N+](=O)[O-])ccc2N2CCCCC2)c(C)c1 ?
KCNQ1 inh: inactive; hERG protect: -4; Kir21 block: 0.4; KCNK3 inh: inactive; KCNK9 block: -7.5*; KCNQ1 act: inactive

How did COc1ccc(-c2csc(NC(=S)NC(=O)c3cc4ccccc4o3)n2)cc1Br do in these assays?
KCNQ1 inh: inactive; hERG protect: 0; Kir21 block: 1.2; KCNK3 inh: inactive; KCNK9 block: inactive; KCNQ1 act: inactive

How did CCOc1ccc(CN(C)CC(O)COC(c2ccc(OC)cc2)c2ccc(OC)cc2)cc1 (centres undefined) do in these assays?
KCNQ1 inh: inactive; hERG protect: -24; Kir21 block: -7.7*; KCNK3 inh: inactive; KCNK9 block: inactive; KCNQ1 act: inactive

Results for CC(=O)NC(Cc1cc(C)ccc1C)C(=O)N1CCN(C(=O)c2ccc([N+](=O)[O-])cc2)CC1 (centres undefined) ?
KCNQ1 inh: inactive; hERG protect: 4; Kir21 block: 1.4; KCNK3 inh: inactive; KCNK9 block: inactive; KCNQ1 act: inactive
